TNF death inh: inhibitors of TNF-alpha triggered necroptosis, primary screen, cell-based, Jurkat FADD-/-, single concentration; Jurkat FADD-/- TNF necroptosis rescue, ATP luminescence, 24 h; 0 = TNF only, 100 = no-TNF cells; activation (protection from cell death), % at 10 µM; actives 0.068% (n = 220,000);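 active means activation, meaning protection from cell death, of at least 50% relative to plate controls; inactive means activation below 50%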;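 further: necroptosis triggered by 40 ng/mL TNF-alpha added together with compound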
L929 necroptosis: inhibitors of zVAD-triggered necroptosis, primary screen, L929 cells; AID 1377, 2008; viability rescue, % at 10 µM; actives 0.38% (n = 220,000); L929 zVAD necroptosis rescue, ATP luminescence, 24 h; with zVAD 60 µM;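 active means activation, scaled between plate controls, above about 75%, limit read from the data; inactive means activation under that limit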;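 further: 0% = zVAD with DMSO and 100% = DMSO alone without zVAD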
MDM2 E3 inh: MDM2-luciferase reporter signal enhancers, primary screen, MDM2 E3 ligase inhibitor project, cell-based, luminescence, 1536-well. cell-based MDM2 ubiquitination luciferase reporter, 2 h; 0 = plate control, 100 = twice control, blank-subtracted. actives 0.11% (n = 210,000). E3 ubiquitin-protein ligase Mdm2 (Homo sapiens), Q00987. signal enhancement, % at 5 µM;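 active means signal enhancement of 30% or more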;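 further: luminescence tracks abundance of the self-degrading MDM2-luciferase fusion protein; higher signal means inhibition of MDM2 E3 ligase activity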
Target sequence (Q00987 whole entry, looked up, the tested form may be a part): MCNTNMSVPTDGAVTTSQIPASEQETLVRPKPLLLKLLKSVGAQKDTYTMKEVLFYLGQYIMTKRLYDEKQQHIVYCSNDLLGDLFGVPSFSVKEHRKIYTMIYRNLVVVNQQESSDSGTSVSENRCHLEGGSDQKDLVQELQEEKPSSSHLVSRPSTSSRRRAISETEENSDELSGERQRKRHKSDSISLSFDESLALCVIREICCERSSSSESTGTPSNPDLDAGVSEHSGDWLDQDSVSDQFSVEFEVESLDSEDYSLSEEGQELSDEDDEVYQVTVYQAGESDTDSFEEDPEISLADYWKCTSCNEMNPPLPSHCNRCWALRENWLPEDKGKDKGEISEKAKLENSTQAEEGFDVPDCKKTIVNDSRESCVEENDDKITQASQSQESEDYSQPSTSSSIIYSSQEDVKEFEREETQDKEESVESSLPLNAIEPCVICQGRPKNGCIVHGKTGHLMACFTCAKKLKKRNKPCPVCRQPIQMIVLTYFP
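Test system: stable mammalian line carrying autodegrading MDM2–luciferase fusion reporter; quantity: 2000 cells in each well; times: 4 h cell settling then 2 h compound exposure, 37 °C; detection: luminescence with SteadyLite reagent, 15 min at room temperature; evaluation: percent signal gain over controls, blank-subtracted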
Beta2AR agonist: beta2AR agonists driving receptor internalization, primary screen, cell-based, FAP fluorogen, flow cytometry; Beta-2 adrenergic receptor (Homo sapiens), P07550; Am2.2-beta2AR cells; response, % (test concentration not listed); actives 0.43% (n = 340,000);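 active means response above a set limit, near 3 SD of response in nonfluorescent compounds, cut at about 42% in these data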
Dynein cargo inh: inhibitors of GR-EGFP nuclear translocation, primary screen, dynein cargo transport inhibitor project, imaging, high-content, 3617.4 mouse cells. actives 0.47% (n = 220,000). AID 1381, 2008. test concentration mostly 20 µM; stimulated with dexamethasone, 1 µM; hits give low values. z-score, hits read low;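 active means plate z-score of nuclear minus cytoplasmic receptor signal below a set negative limit, without overly bright fluorescence or cell loss, cut at about -3.5 in these data, passing the limit was not always enough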;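 further: z-score of nuclear minus cytoplasmic ring GR-EGFP intensity difference per well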
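Medium: Induction medium lacking tetracycline, stripped serum | Probe or stimulus: 1.0 µM final dexamethasone stimulus | Schedule: 48 h induction, then 1 h compound, then 30 min agonist, 37 °C | Signal: Automated 10x imaging of fixed Hoechst-stained cells | Evaluation: Per-cell GR-EGFP intensity, nucleus versus surrounding cytoplasmic ring, well-averaged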
Dynein confirm: dynein cargo transport inhibitors, GR-EGFP translocation, confirmation, imaging, high-content imaging, GR-EGFP cells; AID 463116, 2010; shares compounds with Dynein cargo inh; 3617.4 GR-EGFP nuclear translocation imaging, dexamethasone-induced; calls only at 20 µM; actives 69% (n = 1,000);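 active means inhibition of receptor movement into the nucleus at or above a set limit in both runs, with normal cell brightness and cell count; inconclusive means limit reached in only one run, brightness and count normal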;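 further: dexamethasone at 1 µM final in well for 30 min; nuclear minus cytoplasmic GR-EGFP mean intensity difference in channel 2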
* = called active by the depositor; i = inactive; ? = inconclusive; . = no result given; + = active, no number. An excerpt weighted towards active compounds, which were near 0.97% of everything screened.

SMILES	TNF death inh	L929 necroptosis	MDM2 E3 inh	Beta2AR agonist	Dynein cargo inh	Dynein confirm
CCC(C)NC(=O)C(NS(=O)(=O)c1ccc2c(c1)c(=O)n(C)c(=O)n2C)c1ccccc1 (stereo unspecified)	0.0	1.5	-16.1	7.7	-0.2	.
CC(=O)OCCCNc1cc(Sc2ccc(Cl)cc2)c2nonc2c1[N+](=O)[O-]	3.5	0.5	-13.4	49.5*	-4.8*	+
CC1CC(C)CN(C(=O)c2cccc(NC(=O)CC3SC(N4CCCCC4)=NC3=O)c2)C1 (stereo unspecified)	.	.	.	1.6	.	.
O=c1c(Cl)c(Cl)cnn1Cc1nnc(-c2ccc(Cl)cc2)o1	-12.2	59.5	0.0	21.2	-4.78*	+
CCSc1cnn(-c2ccccc2)c(=O)c1Cl	.	.	.	-1.9	.	.
COc1ccc(C(=O)CSc2nc3c(c(=O)n(C)c(=O)n3C)n2C)cc1	1.1	-0.4	-14.1	.	-0.278	.
Cc1cc(C)n(/N=C/c2cccc(O)c2)c(=O)c1C(N)=O	1.0	1.5	-8.4	-1.4	0.0394	.
COc1ccc(C(=O)/C=C2/C(=O)Nc3ccccc32)cc1OC	.	.	.	-19.6	.	.
CC1Cc2ccccc2N1C(=O)Cn1cc([N+](=O)[O-])ccc1=O (stereo unspecified)	.	.	.	35.8	.	.
COC(=O)c1cc(=O)n(Cc2cccs2)c(=Nc2ccccc2)s1	-4.7	0.7	-11.6	21.4	-4.43*	+
CC1C/C(=C/c2ccco2)C(=O)/C(=C/c2ccco2)C1 (stereo unspecified)	-1.9	0.3	-3.4	.	-3.73	+
O=[N+]([O-])c1ccc(Sc2ccccn2)nc1	16.4	0.2	-5.8	-7.8	-0.922	.
NNC(=O)c1ccc([N+](=O)[O-])c(CS(=O)(=O)c2ccc(Cl)cc2)c1	-2.3	0.4	0.0	-2.1	0.729	.
Cc1ccc(NN2C(=O)C=C(c3ccccc3)C2=O)cc1	-2.7	-1.3	-1.8	.	-4.5*	+
CCOC(=O)c1c(-c2ccccc2)csc1NC(=O)/C(C#N)=C/c1ccc(OC)c(OC)c1	3.2	1.3	-2.6	0.9	4.26	.
Cc1ccc(C(=O)N/C(=C\c2ccc(-c3ccc(Cl)cc3)o2)C(=O)NCCCN(C)C)cc1	-17.9	-4.0	-19.0	28.3	-4.3*	i
O=C(Cn1ncc2c1-c1ccccc1OC2)N1CCN(Cc2ccccc2)CC1	-1.3	0.1	-9.3	-2.8	-0.0538	.
COc1ccccc1C(C[N+](=O)[O-])c1c(N)n(C)c(=O)n(C)c1=O (stereo unspecified)	-20.2	5.2	-6.8	2.3	-3.54*	?
Cn1c(SCc2ccc(Cl)cc2)nnc1C1CC1	0.7	1.1	-11.3	-9.2	0.00229	.
N#Cc1c(Cl)c(Cl)c2nnc(-c3ccc(Br)cc3)n2c1Cl	-3.5	0.0	-13.8	.	-6.28*	+
Cc1cc(S(=O)(=O)Nc2cc(C)c(O)c(C)c2)c(C)s1	-3.1	0.3	-6.0	1.4	-3.99*	i
C=C(CC)C(=O)c1ccc(OCC(=O)O)c(Cl)c1Cl	-10.2	5.3	.	-3.9	-3.74*	+
CCOC(=O)COc1ccc(C2NC(C(=O)O)CS2)cc1 (stereo unspecified)	-0.1	0.9	-9.2	2.4	-0.117	.
Nc1cccc2c1C(=O)N(C(=O)/C=C/c1cccc(Br)c1)C2=O	-20.4	1.2	35.3*	17.6	-4.93*	+
Cc1nc([N+](=O)[O-])c(Br)n1CC(=O)c1cccc([N+](=O)[O-])c1	-14.3	-0.5	-4.9	7.6	-5.48*	+
SMILES	TNF death inh	L929 necroptosis	MDM2 E3 inh	Beta2AR agonist	Dynein cargo inh	Dynein confirm
COC(=O)c1cc(=O)n(Cc2ccc(F)cc2)c(=Nc2ccccc2)s1	-7.7	-0.4	.	25.4	-4.64*	+
CC1CCN(Cc2nc3c(c(=O)n(C)c(=O)n3C)n2Cc2c(F)cccc2Cl)CC1	-1.1	-0.1	.	.	-0.0953	.
O=C(O)c1ccc(Nc2ncnc3ccccc23)cc1	.	.	.	-13.8	.	.
COc1ccccc1NS(=O)(=O)c1cc([N+](=O)[O-])ccc1N/N=C/c1c[nH]c2ccccc12	-6.6	0.5	-17.9	-249.1	-4.13	i
O=C(CN1C(=O)c2ccccc2C1=O)OCC(=O)N1CCCCC1	.	.	.	-1.1	.	.
Cc1cc(C)nc(SCc2nnc(SCC(=O)Nc3c(C)cccc3C)o2)n1	0.1	1.2	-3.6	-2.5	0.0982	.
CN1CCN(CCCNC(=O)c2ccc(/C=C3\Oc4ccccc4N(Cc4ccccc4F)C3=O)cc2)CC1	.	.	.	12.0	.	.
Cc1c(N=C2C=CC(=O)c3ccccc32)c(=O)n(-c2ccccc2)n1C	-11.8	36.5	-9.4	43.9*	-4.67*	+
CN(Cc1c(F)cccc1Cl)C(=O)c1ccc(NC(=O)CC2SC(N3CCCC3)=NC2=O)cc1 (stereo unspecified)	.	.	.	-5.9	.	.
COc1ccc2c(c1)O[C@@H](c1cccc(C(F)(F)F)c1)[C@H](O)C2=O	-0.1	0.7	.	-1.7	1.24	.
CN1CCN(CCCNC(=O)c2ccc(/C=C3/Sc4ccccc4N(Cc4cccc(Cl)c4)C3=O)cc2)CC1	-12.0	3.8	4.9	23.6	-1.11	.
CC(C)N1CC=C2C(C#N)=C(N)C(C#N)(C#N)C(c3ccccc3)C2C1 (stereo unspecified)	-2.9	-0.3	5.8	1.1	-2.97	.
Cc1ccc(C(=O)Oc2oc(-c3ccco3)nc2C=Nc2ccc(Cl)cc2)cc1	-0.8	0.0	-21.7	33.0	-3.65*	+
O=C1CC(Sc2nnc(-c3ccccc3O)o2)C(=O)N1c1ccccc1 (stereo unspecified)	-21.3	7.2	-1.7	-3.7	-6.46*	i
O=c1oc(-c2ccco2)nc2ccccc12	-2.9	0.3	-12.4	-1.9	-3.55*	i
Clc1ccc(N=c2ssnc2Cl)nc1	-9.4	0.3	-31.7	13.7	-3.53*	i
COC(=O)c1cc(=O)n(-c2ccccc2)c(=Nc2ccccc2)s1	-12.6	.	.	17.9	-3.93*	+

Screening results: PubChem BioAssay, several laboratories
